The record followed here is ChEMBL document CHEMBL4346742, “The parmodulin NRD-21 is an allosteric inhibitor of PAR1 Gq signaling with improved anti-inflammatory activity and stability” (Bioorg Med Chem, 2019).

Converted amounts (≈) assume the structure as drawn. The source made the active and inactive calls. No cut-off for these calls is given here.

Data set [1] has as its target T1, Proteinase-activated receptor 1 (Homo sapiens) (UniProt P25116).
T1 sequence (whole entry): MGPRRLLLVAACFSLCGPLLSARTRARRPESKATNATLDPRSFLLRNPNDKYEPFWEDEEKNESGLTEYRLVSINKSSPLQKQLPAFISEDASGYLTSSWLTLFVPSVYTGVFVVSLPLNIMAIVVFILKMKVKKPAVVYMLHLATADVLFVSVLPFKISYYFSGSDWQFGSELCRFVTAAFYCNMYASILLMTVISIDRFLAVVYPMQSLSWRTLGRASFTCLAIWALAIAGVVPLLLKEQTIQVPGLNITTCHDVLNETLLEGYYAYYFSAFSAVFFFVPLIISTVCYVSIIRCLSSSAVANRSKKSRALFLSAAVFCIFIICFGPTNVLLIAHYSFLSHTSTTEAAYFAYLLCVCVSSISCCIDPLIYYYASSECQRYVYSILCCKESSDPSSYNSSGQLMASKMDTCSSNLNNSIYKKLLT
In words: Negative allosteric modulation of PAR1 in human EAhy926 cells assessed as reduction in TFLLRN-NH2-induced intracellular calcium mobilization at 10 uM incubated for 15 mins followed by TFLLRN-NH2 addition by Fluo-4-AM dye based fluorescence assay relative to control. It counts as functional, cell-based. The essentials:
(§1)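 Adherent EA.hy926 endothelial cells in 96-well format, intracellular Ca2+ mobilization triggered by PAR1 agonist TFLLRN-NH2 at 5 µM; single-point % inhibition at 10 µM (n = 4 wells, SEM); 7-point concentration-response curves, 3 wells per concentration, pIC50 from 4-variable non-linear regression; average IC50 ± SEM over independent assays.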
(Calcium flux is commonly read through the fluorescence of an indicator in the cells.)

Data set [2] addresses T2, Proteinase-activated receptor 1 (Homo sapiens, UniProt P25116).
T2 sequence (P25116 whole entry): T1 sequence (whole entry)
In words: Negative allosteric modulation of PAR1 in human EAhy926 cells assessed as reduction in TFLLRN-NH2-induced intracellular calcium mobilization incubated for 15 mins followed by TFLLRN-NH2 addition by Fluo-4-AM dye based fluorescence assay. The data set is classed as functional, cell-based. The essentials:
as §1

Data set [3] has as its target T1, Proteinase-activated receptor 1 (Homo sapiens). Nature of the data set: Reversible inhibition of PAR1 in human EAhy926 cells assessed as reduction in TFLLRN-NH2-induced intracellular calcium mobilization at 10 uM incubated for 15 mins and washed in buffer followed by TFLLRN-NH2 addition by Fluo-4-AM dye based fluorescence assay relative to control. The data set is classed as functional, cell-based.

The target in data set [4] is Proteinase-activated receptor 2 (Homo sapiens) (UniProt P55085). In words: Negative allosteric modulation of PAR2 in human EAhy926 cells assessed as reduction in SLIGKV-NH2-induced intracellular calcium mobilization at 0.316 to 10 uM incubated for 15 mins followed by TFLLRN-NH2 addition by Fluo-4-AM dye based fluorescence assay relative to control. The data set is classed as functional, cell-based.

The target in data set [5] is T1, Proteinase-activated receptor 1 (Homo sapiens). Nature of the data set: Negative allosteric modulation of PAR1 in human EAhy926 cells assessed as reduction in TFLLRN-NH2-induced intracellular calcium mobilization at 31.6 uM incubated for 15 mins followed by TFLLRN-NH2 addition by Fluo-4-AM dye based fluorescence assay relative to control. The data set is classed as functional, cell-based.

The subject of data set [6] is HepG2. In words: Cytotoxicity against human HepG2 cells assessed as reduction in cell viability. It counts as cell-based. The essentials:
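Human HepG2 cells; cytotoxicity reported as CC50.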

In data set [7] the target is Beta-1 adrenergic receptor (Homo sapiens) (UniProt P08588). Nature of the data set: Inhibition of beta1 adrenoceptor (unknown origin) at 10 uM by radio ligand binding assay.
Data set [8] concerns HUVEC (human). In words: Antiinflammatory activity in human HUVEC cells assessed as inhibition of TNFalpha-induced TF expression at 10 uM preincubated for 1 hr followed by TNFalpha addition and measured after 3 hrs by qPCR analysis.
Data set [9] concerns the target Translocator protein (Rattus norvegicus) (UniProt P16257). Nature of the data set: Inhibition of rat PBR at 10 uM.
In data set [10] the target is Beta-3 adrenergic receptor (Homo sapiens) (UniProt P13945). In words: Inhibition of beta3 adrenoceptor (unknown origin) at 10 uM by radio ligand binding assay.
Data set [11] can be described thus: Solubility in 2.5% DMSO. It counts as physicochemical. The essentials:
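Kinetic aqueous solubility assay with 2.5% DMSO.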

In data set [12] the test system is Platelet. In words: Antiplatelet activity in human washed platelets assessed as inhibition of SFLLRN-NH2-induced platelet aggregation at 10 uM incubated for 2 mins followed by SFLLRN-NH2 addition and monitored for 5 mins by lumi-aggregometery.
The nature of data set [13]: Stability in mouse plasma at 10 uM measured at 4 hrs by LC-MS analysis. The data set is classed as ADME, cell-free. The method in brief:
(§2)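 Compound incubated in mouse or human plasma; % parent remaining at 4 h.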

Data set [14] is described as follows: Stability in human microsomes for 1 hr. It counts as ADME, Microsome. The note with it: read-out: Stability. The essentials:
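Human liver microsomes, % remaining after 1 h.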

Data set [15] can be described thus: Stability in human plasma at 10 uM measured at 4 hrs by LC-MS analysis. The data set is classed as ADME, cell-free. The method in brief: as §2
The target of data set [16] is T1, Proteinase-activated receptor 1 (Homo sapiens). The note with it: 0.316 uM.
For data set [17] the target is unchanged. In words: Negative allosteric modulation of PAR1 in human EAhy926 cells assessed as reduction in TFLLRN-NH2-induced intracellular calcium mobilization incubated for 15 mins followed by TFLLRN-NH2 addition by Fluo-4-AM dye based fluorescence assay relative to control. It counts as functional, cell-based. The essentials:
as §1

Data set [18] shares this target. In words: Negative allosteric modulation of PAR1 in human EAhy926 cells assessed as reduction in TFLLRN-NH2-induced intracellular calcium mobilization at 0.0316 to 3.16 uM incubated for 15 mins followed by TFLLRN-NH2 addition by Fluo-4-AM dye based fluorescence assay relative to control.
A short description of data set [19]: Stability in mouse plasma at 20 uM measured at 4 hrs by LC-MS analysis. The data set is classed as ADME, cell-free. The method in brief: as §2
The target in data set [20] is Sodium-dependent noradrenaline transporter (Homo sapiens) (UniProt P23975). Nature of the data set: Inhibition of NET receptor (unknown origin) at 10 uM.
Data set [21] can be described thus: Stability in human plasma at 20 uM measured at 4 hrs by LC-MS analysis. The data set is classed as ADME, cell-free. The essentials: as §2

Chain of Proteinase-activated receptor 2 (Homo sapiens) (P55085 whole entry): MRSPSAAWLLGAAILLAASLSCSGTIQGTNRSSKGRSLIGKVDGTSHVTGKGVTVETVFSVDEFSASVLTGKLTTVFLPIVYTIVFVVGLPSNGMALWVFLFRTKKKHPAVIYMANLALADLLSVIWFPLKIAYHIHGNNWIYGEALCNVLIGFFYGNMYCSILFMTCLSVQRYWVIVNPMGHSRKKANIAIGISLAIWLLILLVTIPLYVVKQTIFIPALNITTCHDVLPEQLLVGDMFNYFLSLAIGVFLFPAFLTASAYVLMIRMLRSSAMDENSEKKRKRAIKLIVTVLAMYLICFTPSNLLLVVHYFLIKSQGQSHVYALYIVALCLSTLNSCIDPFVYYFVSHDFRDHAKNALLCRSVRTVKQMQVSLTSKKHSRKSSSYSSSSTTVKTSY
Chain of Translocator protein (Rattus norvegicus) (P16257 whole entry, looked up): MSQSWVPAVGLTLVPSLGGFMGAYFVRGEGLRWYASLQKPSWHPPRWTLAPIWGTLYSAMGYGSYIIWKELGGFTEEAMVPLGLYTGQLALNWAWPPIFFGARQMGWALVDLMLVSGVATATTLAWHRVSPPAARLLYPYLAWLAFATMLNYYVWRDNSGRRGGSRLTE
Chain of Beta-1 adrenergic receptor (Homo sapiens) (P08588 whole entry, looked up): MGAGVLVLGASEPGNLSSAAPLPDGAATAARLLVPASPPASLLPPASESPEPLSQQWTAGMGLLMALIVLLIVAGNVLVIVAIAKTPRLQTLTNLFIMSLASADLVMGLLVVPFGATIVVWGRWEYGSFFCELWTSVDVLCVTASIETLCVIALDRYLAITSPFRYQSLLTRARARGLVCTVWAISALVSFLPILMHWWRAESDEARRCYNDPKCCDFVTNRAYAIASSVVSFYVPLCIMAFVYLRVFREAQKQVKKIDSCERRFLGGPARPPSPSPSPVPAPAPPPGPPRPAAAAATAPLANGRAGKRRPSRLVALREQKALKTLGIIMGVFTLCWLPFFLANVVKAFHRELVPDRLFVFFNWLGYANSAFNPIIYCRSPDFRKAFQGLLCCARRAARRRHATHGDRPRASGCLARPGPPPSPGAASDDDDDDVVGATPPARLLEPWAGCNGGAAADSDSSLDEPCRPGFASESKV
Chain of Beta-3 adrenergic receptor (Homo sapiens) (P13945 whole entry, looked up): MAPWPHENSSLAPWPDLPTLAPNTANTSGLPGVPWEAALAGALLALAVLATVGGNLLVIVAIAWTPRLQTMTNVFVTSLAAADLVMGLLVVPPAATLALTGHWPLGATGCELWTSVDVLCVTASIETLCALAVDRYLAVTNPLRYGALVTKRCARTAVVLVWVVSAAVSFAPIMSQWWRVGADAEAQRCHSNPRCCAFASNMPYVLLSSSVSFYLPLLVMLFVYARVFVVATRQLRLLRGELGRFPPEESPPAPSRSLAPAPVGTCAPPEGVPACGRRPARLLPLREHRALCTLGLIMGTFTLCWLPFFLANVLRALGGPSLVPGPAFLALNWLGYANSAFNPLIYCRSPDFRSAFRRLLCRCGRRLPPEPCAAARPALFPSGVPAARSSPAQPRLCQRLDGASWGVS
Chain of Sodium-dependent noradrenaline transporter (Homo sapiens) (P23975 whole entry): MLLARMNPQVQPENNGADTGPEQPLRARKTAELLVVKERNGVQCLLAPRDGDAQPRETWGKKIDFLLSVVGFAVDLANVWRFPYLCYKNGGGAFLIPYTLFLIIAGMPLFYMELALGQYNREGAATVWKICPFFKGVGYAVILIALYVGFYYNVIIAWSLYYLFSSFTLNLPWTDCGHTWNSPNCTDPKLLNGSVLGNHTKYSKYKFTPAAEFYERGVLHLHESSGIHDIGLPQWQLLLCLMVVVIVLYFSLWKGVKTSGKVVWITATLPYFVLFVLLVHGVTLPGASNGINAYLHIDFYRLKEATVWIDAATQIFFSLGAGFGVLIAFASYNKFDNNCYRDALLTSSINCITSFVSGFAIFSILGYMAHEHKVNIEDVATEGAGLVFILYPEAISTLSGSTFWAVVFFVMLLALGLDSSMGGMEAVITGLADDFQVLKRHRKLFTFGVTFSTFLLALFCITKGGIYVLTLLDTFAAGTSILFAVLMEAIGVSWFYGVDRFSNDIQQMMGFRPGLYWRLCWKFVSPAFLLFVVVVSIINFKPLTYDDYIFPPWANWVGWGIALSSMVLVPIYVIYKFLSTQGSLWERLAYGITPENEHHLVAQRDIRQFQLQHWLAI

The inhibition is the relative decrease from the control value, in per cent. Take `O=C(Nc1cccc(NC(=O)[C@H]2CCCN2)c1)c1ccccc1Br`: the inhibition in data set [1] was 63%.

Consider `C#CCCC(=O)Nc1cccc(NC(=O)c2ccccc2Br)c1`, for which the IC50 in data set [2] (read-out: pIC50 (converted)) was more than 10000 nM.

For the molecule `CCC(C)C(=O)Nc1cccc(NC(=O)c2ccccc2Br)c1` (stereo not drawn), the inhibition in data set [1] was determined as 27%.

In the case of `CCCCNc1cccc(NC(=O)c2ccccc2Br)c1`, in [3], the inhibition entry was “Active”. In addition, the inhibition in data set [1] is 85%. For the same molecule, in [4], the inhibition entry is “inactive”.

On to `COC(=O)CC(=O)Nc1cccc(NC(=O)c2ccccc2Br)c1`, for which the inhibition in [1] is 11%.

As for `O=C(Nc1cccc(NC(=O)c2ccccc2Br)c1)c1cocn1`, the inhibition result in data set [3] was “Active”. Besides, the inhibition in [1] is 82%; in data set [5], 50%. Further, the IC50 in [2] (read-out: IC50) was 420 nM. In [4], the inhibition result is “inactive”.

`CCCN(CCC)c1cccc(NC(=O)c2ccccc2Br)c1`: the inhibition in [1] worked out at 13%.

With `COCC(=O)Nc1cccc(NC(=O)c2ccccc2Br)c1`, the inhibition in data set [1] came to 38%.

With `NC(=O)CC(=O)Nc1cccc(NC(=O)c2ccccc2Br)c1`, the inhibition in [1] came to 36%.

On to `COCCNc1cccc(NC(=O)c2ccccc2Br)c1`, for which the inhibition in data set [1] amounted to 43%.

As to `CCCNCc1cccc(NC(=O)c2ccccc2Br)c1`, the inhibition in data set [1] is 17%.

Regarding `CCCCC(=O)Nc1cccc(NC(=O)c2ccccc2Br)c1`, in data set [1], the inhibition was found to be 23%.

For orientation: CC50 means the concentration that lowers cell viability or growth by half. Usually kinetic solubility stands for the concentration staying in solution when a stock, usually in DMSO, is diluted into the medium. With `CCCC(=O)Nc1cccc(NC(=O)c2ccccc2Br)c1`, the inhibition entry in data set [3] and in data set [8] was “Active” each time. In addition, the 50% cytotoxic concentration (CC50) in [6] is more than 150000 nM. Further, the inhibition turned out to be 49% in [7], 84% in [9] and 32% in data set [10]. In data set [11], this molecule registered a kinetic solubility of 24 µM (≈ 8.67 µg/mL). Also, in data set [2] (read-out: IC50), the IC50 was 570 nM. The inhibition at 10 µM in data set [12] is 100%. In addition, in data set [4], the inhibition result was “inactive”. Also, the Stability in [13] was less than 1%; in data set [15], 79%. Moreover, the remaining at 1 h in data set [14] turned out to be 99%.

As for `O=C(CC(F)(F)F)Nc1cccc(NC(=O)c2ccccc2Br)c1`, the inhibition entry in [3] is “Active”. For the same molecule, the inhibition in [1] was found to be 88%. The IC50 in [2] (read-out: IC50) amounted to 380 nM. In addition, the inhibition entry in [4] was “inactive”.

Consider `COC(C)C(=O)Nc1cccc(NC(=O)c2ccccc2Br)c1` (stereo not drawn), for which the inhibition in [1] turned out to be 58%.

Take `CCCCOc1cccc(NC(=O)c2ccccc2Br)c1`: the inhibition in [1] is 57%.

On to `CCOC(=O)Nc1cccc(NC(=O)c2ccccc2Br)c1`, for which, in [1], the inhibition amounted to 60%.

Turning to `COC(=O)Nc1cccc(NC(=O)c2ccccc2Br)c1`, the inhibition in [1] came out at 42%.

For the molecule `CN(C)CC(=O)Nc1cccc(NC(=O)c2ccccc2Br)c1`, the inhibition in [1] was found to be 3%.

For `O=C(Nc1cccc(NC(=O)c2ccccc2Br)c1)c1ccco1`, the inhibition entry in [3] was “Active”. Also, in [1], the inhibition was 92%. In [2] (read-out: IC50), the IC50 worked out at 320 nM. Further, the inhibition result in data set [4] is “inactive”.

For `CCOC(=O)N[C@@H]1CC[C@@H]2[C@@H](C1)C[C@H]1C(=O)O[C@H](C)[C@H]1[C@H]2/C=C/c1ccc(-c2cccc(F)c2)cn1`, the inhibition result in [3] and in data set [4] was “inactive” each time. For the same molecule, in data set [16], the inhibition was more than 75%.

For the molecule `O=C(Nc1cccc(NC(=O)c2ccccc2Br)c1)c1ccccc1`, the inhibition in data set [1] was 58%.

`CC(C)(C)OC(=O)N1CCC[C@H]1C(=O)Nc1cccc(NC(=O)c2ccccc2Br)c1`: in data set [1], the inhibition was -8%.

Take `O=C(Nc1cccc(NC(=O)[C@@H]2CCCN2)c1)c1ccccc1Br`: the inhibition in data set [1] is 4%.

As to `CC(C)[C@H](O)C(=O)Nc1cccc(NC(=O)c2ccccc2Br)c1`, the inhibition in data set [1] worked out at 48%.

`O=C(Nc1cccc(NC(=O)C2CCCO2)c1)c1ccccc1Br` (stereo not drawn): the inhibition in data set [1] was 42%.

With `CC(C)CC(=O)Nc1cccc(NC(=O)c2ccccc2Br)c1`, in data set [1], the inhibition was 82%.

In the case of `CCCNC(=O)c1cccc(NC(=O)c2ccccc2Br)c1`, the figures for the inhibition in data set [1] and in [17] were 63% and 50%, respectively. For the same molecule, the IC50 in [2] (read-out: IC50) turned out to be 220 nM.

With `COCCC(=O)Nc1cccc(NC(=O)c2ccccc2Br)c1`, the inhibition in [1] was found to be 39%.

For the molecule `O=C(O)CC(=O)Nc1cccc(NC(=O)c2ccccc2Br)c1`, the inhibition in data set [1] turned out to be 37%.

For `O=C(Nc1cccc(NC(=O)C2CCCC2)c1)c1ccccc1Br`, the inhibition in [1] worked out at 65%.

As to `O=C(Nc1cccc(NC(=O)C2CCOC2)c1)c1ccccc1Br` (stereo not drawn), the inhibition in data set [1] worked out at 44%.

For the molecule `CCC(=O)Nc1cccc(NC(=O)c2ccccc2Br)c1`, in [1], the inhibition is 54%.

Regarding `CCC(O)C(=O)Nc1cccc(NC(=O)c2ccccc2Br)c1` (stereo not drawn), in data set [1], the inhibition amounted to 21%.

Consider `CC(C)(C)OC(=O)N1CCC[C@@H]1C(=O)Nc1cccc(NC(=O)c2ccccc2Br)c1`, for which the inhibition in [1] is 65%.

For the molecule `CC(C)[C@@H](O)C(=O)Nc1cccc(NC(=O)c2ccccc2Br)c1`, the inhibition in [1] came to 25%.

For the molecule `O=C(Nc1cccc(NC(=O)c2ccccc2Br)c1)c1cnco1`, the inhibition result in data set [3], in [8] and in data set [18] was “Active” in each case. The CC50 in [6] is more than 150000 nM. For the same molecule, the inhibition in data set [9] amounted to 67%; in data set [1], 90%; in data set [20] it was 31%. In addition, the solubility (kinetic) in [11] is 17 µM (≈ 6.57 µg/mL). For the same molecule, in data set [2] (read-out: IC50), the IC50 is 370 nM. Moreover, the values for the Stability in data set [19] and in [21] were 32% and 97%, respectively. In addition, the inhibition at 10 µM in [12] was 100%. Moreover, the inhibition entry in data set [4] is “inactive”. Further, in [14], the remaining at 1 h amounted to 99%.
